Test results taken from ChEMBL document CHEMBL1155238, “Synthesis and antimycobacterial activity of N'-[(E)-(monosubstituted-benzylidene)]-2-pyrazinecarbohydrazide derivatives” (Eur J Med Chem, 2009).
Converted amounts (≈) assume the structure as drawn.

What was measured:
[1] = Cytotoxicity against mouse J774 cells assessed as cell viability at 150 ug/ml after 48 hrs by MTT assay; type: cell-based; details: read-out: Activity
[2] = Cytotoxicity against Mycobacterium bovis Bacillus Calmette-Guerin infected mouse J774 cells assessed as cell viability at 100 ug/ml after 48 hrs by MTT assay; type: cell-based; details: read-out: Activity
How it was run: (§1)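 J774 macrophages seeded at 2.5 × 10^6 cells/well for 24 h (5% CO2, 37 °C); non-adherent cells washed off with RPMI 1640, 10% FBS, gentamicin 25 µg/mL. Adherent cells infected with BCG (2.5 × 10^6 UFC/well), then given compound (1.0, 10.0, 100 µg/mL) in triplicate for 48 h. Medium was the live control, 3% tween 20 the dead control. MTT for 4 h, DMSO solubilization, A540, % viability.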

[3] = Cytotoxicity against mouse J774 cells assessed as cell viability at 50 ug/ml after 48 hrs by MTT assay; type: cell-based; details: read-out: Activity
[4] = system: Mycobacterium tuberculosis; assay: Antimycobacterial activity against Mycobacterium tuberculosis H37Rv ATCC 27294 after 5 days by microplate Alamar blue assay; type: functional; details: H37Rv ATCC 27294, 120 h
How it was run: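 M. tuberculosis ATCC 27294 in Middlebrook 7H9 broth with compounds serially diluted on the plate (final 0.01–100 µg/mL). Incubated at 37 °C for five days, then a 1:1 Alamar Blue/10% tween 80 mix was added for 24 h. Blue read as no growth, pink as growth. MIC is the lowest concentration preventing the blue-to-pink change.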

[5] = Cytotoxicity against Mycobacterium bovis Bacillus Calmette-Guerin infected mouse J774 cells assessed as cell viability at 50 ug/ml after 48 hrs by MTT assay; type: cell-based; details: read-out: Activity
[6] = Cytotoxicity against Mycobacterium bovis Bacillus Calmette-Guerin infected mouse J774 cells assessed as cell viability at 150 ug/ml after 48 hrs by MTT assay; type: cell-based; details: read-out: Activity
[7] = Cytotoxicity against mouse J774 cells assessed as cell viability at 100 ug/ml after 48 hrs by MTT assay; type: cell-based; details: read-out: Activity
How it was run: as §1, with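 “Uninfected J774” for “J774”, “cells” for “cells infected with BCG (2.5 × 10^6 UFC/well), then”, “absorbance at 540 nm,” for “A540,”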

Compound | viability at 48 h, 150 ug/ml [1] | viability at 48 h, 100 ug/ml [2] | viability at 48 h, 50 ug/ml [3] | MIC [4] | viability at 48 h, 50 ug/ml [5] | viability at 48 h, 150 ug/ml [6] | viability at 48 h, 100 ug/ml [7]
O=C(N/N=C/c1cccc([N+](=O)[O-])c1)c1cnccn1 | 76% | 92% | 100% | 100 µg/mL (≈ 369 µM) | 92% | 72% | 85%
O=C(N/N=C/c1ccccc1Br)c1cnccn1 | 91% | 64% | 98% | – | 73% | 52% | 100%
CCN(CC)c1ccc(/C=N/NC(=O)c2cnccn2)cc1 | 93% | 84% | 97% | – | 85% | 78% | 92%
O=C(N/N=C/c1ccc([N+](=O)[O-])cc1)c1cnccn1 | 44% | – | 50% | – | – | – | 44%
O=C(N/N=C/c1ccccc1O)c1cnccn1 | 0% | – | 1% | – | – | – | 0.3%
O=C(N/N=C/c1ccc(F)cc1)c1cnccn1 | 71% | – | 78% | – | – | – | 69%
CN(C)c1ccc(/C=N/NC(=O)c2cnccn2)cc1 | 89% | 73% | 93% | – | 80% | 71% | 87%
O=C(N/N=C/c1ccc(Cl)cc1)c1cnccn1 | 56% | – | 83% | – | – | – | 64%
COc1cccc(/C=N/NC(=O)c2cnccn2)c1 | 97% | 98% | 100% | > 100 µg/mL | 100% | 87% | 100%
COc1ccc(/C=N/NC(=O)c2cnccn2)cc1 | 55% | – | 74% | – | – | – | 55%
CCOc1cccc(/C=N/NC(=O)c2cnccn2)c1 | 69% | – | 74% | – | – | – | 71%
O=C(N/N=C/c1ccccc1Cl)c1cnccn1 | 69% | – | 70% | – | – | – | 66%
O=C(N/N=C/c1ccccc1F)c1cnccn1 | 81% | 80% | 100% | 100 µg/mL (≈ 409 µM) | 100% | 88% | 100%
O=C(N/N=C/c1cccc(F)c1)c1cnccn1 | 40% | – | 49% | – | – | – | 46%
O=C(N/N=C/c1ccc(O)cc1)c1cnccn1 | 80% | 72% | 100% | – | 100% | 91% | 81%
N#Cc1ccccc1/C=N/NC(=O)c1cnccn1 | 70% | 73% | 92% | – | 80% | 75% | 75%
CCOc1ccc(/C=N/NC(=O)c2cnccn2)cc1 | 100% | 85% | 100% | > 100 µg/mL | 90% | 88% | 98%
O=C(N/N=C/c1cccc(O)c1)c1cnccn1 | 88% | 64% | 100% | – | 73% | 57% | 100%
N#Cc1ccc(/C=N/NC(=O)c2cnccn2)cc1 | 100% | 98% | 100% | > 100 µg/mL | 100% | 100% | 100%
O=C(N/N=C/c1cccc(Cl)c1)c1cnccn1 | 100% | 96% | 100% | 50 µg/mL (≈ 192 µM) | 100% | 94% | 100%
N#Cc1cccc(/C=N/NC(=O)c2cnccn2)c1 | 100% | 98% | 100% | 50 µg/mL (≈ 199 µM) | 100% | 89% | 100%
O=C(N/N=C/c1cccc(Br)c1)c1cnccn1 | 93% | 96% | 100% | – | 87% | 56% | 100%
COc1ccccc1/C=N/NC(=O)c1cnccn1 | 97% | 54% | 97% | – | 87% | 56% | 100%
O=C(N/N=C/c1ccc(Br)cc1)c1cnccn1 | 94% | 56% | 100% | – | 52% | 54% | 100%
O=C(N/N=C/c1ccccc1)c1cnccn1 | 100% | 88% | 100% | > 100 µg/mL | 100% | 80% | 75%
O=C(N/N=C/c1ccccc1[N+](=O)[O-])c1cnccn1 | 46% | 94% | 90% | 50 µg/mL (≈ 184 µM) | 100% | 88% | 59%
NC(=O)c1cnccn1 [PYRAZINAMIDE] | 100% | 87% | 100% | > 100 µg/mL | 92% | 67% | 100%
